{"source": "ChEMBL document CHEMBL1152237", "about": "“Sequence specific and high affinity recognition of 5'-ACGCGT-3' by rationally designed pyrrole-imidazole H-pin polyamides: thermodynamic and structural studies” (Bioorg Med Chem, 2008)", "key": {"[1]": {"experiment": "Binding affinity to 5'ACGCGT3' sequence of cognate DNA by surface plasmon resonance method", "how_it_was_run": "(§1)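 SPR at 25 °C in degassed MES buffer (200 mM Na+, 10 mM MES, 1 mM EDTA, surfactant P20, pH 6.25). DNA hairpins were immobilized to about 400 RU, with one flow cell left blank. Ligand (0.1–400 nM) was injected at 20 µL/min for 12.5 min, then dissociated for 20 min. The surface was regenerated with 500 mM NaCl/25 mM NaOH. Global 1:1 kinetic fit; Keq = ka/kd.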"}, "[2]": {"experiment": "Binding affinity to 5'ACGCGT3' sequence of cognate DNA at 0.5 uM by DnaseI footprinting assay", "how_it_was_run": "(§2)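 DNA was incubated 30 min with ligand in TN buffer (10 mM Tris, 10 mM NaCl, pH 7). Digestion ran 3 min with DNase I in buffer containing NaCl, MgCl2 and MnCl2, then stopped on dry ice. Products were resolved on a 10% polyacrylamide/7.5 M urea gel and read by autoradiography.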"}, "Nucleic Acid [3]": {"test_system": "Nucleic Acid", "experiment": "Binding affinity to 5'ACGCGT3' sequence of cognate DNA assessed as change in melting temperature by thermal denaturation method", "assay_type": "nucleic-acid assay", "how_it_was_run": "(§3)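 Thermal melting in PO 0 buffer (10 mM sodium phosphate, 1 mM EDTA, pH 6.2). Oligonucleotides were reannealed first (70 °C for 1 min, then cooled to RT). Ramp from 25 to 95 °C at 0.5 °C/min, with Abs260 recorded every 0.5 °C. Tm was taken as the maximum of the first derivative, and ΔTm was the shift on ligand binding.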"}, "Nucleic Acid [4]": {"test_system": "Nucleic Acid", "experiment": "Binding affinity to 5'ACCGGT3' sequence of non-cognate DNA assessed as change in melting temperature by thermal denaturation method", "assay_type": "nucleic-acid assay", "how_it_was_run": "as §3"}, "[5]": {"experiment": "Binding affinity to 5'ACGTGT3' sequence of cognate DNA at 5 uM by DnaseI footprinting assay", "how_it_was_run": "as §2"}, "Nucleic Acid [6]": {"test_system": "Nucleic Acid", "experiment": "Binding affinity to 5'AAATTT3' sequence of non-cognate DNA assessed as change in melting temperature by thermal denaturation method", "assay_type": "nucleic-acid assay", "how_it_was_run": "as §3"}, "[7]": {"experiment": "Binding affinity to 5'ACCGGT3' sequence of non-cognate DNA by surface plasmon resonance method", "how_it_was_run": "as §1"}, "[8]": {"experiment": "Binding affinity to 5'AAATTT3' sequence of non-cognate DNA assessed as heat change by isothermal titration colorimetry", "how_it_was_run": "(§4)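 ITC at 25, 30 and 35 °C. DNA (2 µM in PO 5) was titrated with ligand (0.5 mM in PO 5) in 3 µL injections every 300 s, 50 injections in total. One-site model fit, with a linear fit subtracted to remove non-specific heat. ΔG was taken from SPR Keq as −RT ln Keq.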"}, "[9]": {"experiment": "Binding affinity to 5'AAATTT3' sequence of non-cognate DNA by surface plasmon resonance method", "how_it_was_run": "as §1"}, "[10]": {"experiment": "Binding affinity to 5'ACCGGT3' sequence of non-cognate DNA assessed as heat change by isothermal titration colorimetry", "how_it_was_run": "as §4"}, "[11]": {"experiment": "Binding affinity to 5'ACGCGT3' sequence of cognate DNA assessed as exothermic enthalpy at 25 to 50 degC by isothermal titration colorimetry"}}, "note": "The source made the active and inactive calls. No cut-off for these calls is given here.", "data": [{"smiles": "CN(C)CCNC(=O)c1nc(NC(=O)c2cc(NC(=O)c3nc(NC(=O)c4cccn4C)cn3C)cn2C)cn1C", "values": [{"measurement": "K", "setting": "[1]", "result": 7.1, "unit": "×10⁶ /M"}, {"measurement": "Activity", "setting": "[2]", "result": "Active"}, {"measurement": "ΔTm", "setting": "Nucleic Acid [3]", "result": 3, "unit": "°C"}, {"measurement": "ΔTm", "setting": "Nucleic Acid [4]", "result": 0.1, "unit": "°C"}, {"measurement": "Activity", "setting": "[5]", "result": "Active"}, {"measurement": "ΔTm", "setting": "Nucleic Acid [6]", "result": 0.1, "unit": "°C"}]}, {"smiles": "CN(C)CCNC(=O)c1nc(NC(=O)c2cc(NC(=O)c3nc(NC=O)cn3C)cn2C)cn1C", "values": [{"measurement": "K", "setting": "[1]", "result": 1.9, "unit": "×10⁸ /M"}, {"measurement": "K", "setting": "[7]", "result": 2.2, "unit": "×10⁵ /M"}, {"measurement": "Activity", "setting": "[8]", "result": "inactive"}, {"measurement": "K", "setting": "[9]", "result": 5.3, "unit": "×10⁴ /M"}, {"measurement": "ΔTm", "setting": "Nucleic Acid [3]", "result": 7.8, "unit": "°C"}, {"measurement": "ΔTm", "setting": "Nucleic Acid [4]", "result": 1.1, "unit": "°C"}, {"measurement": "ΔTm", "setting": "Nucleic Acid [6]", "result": 0.9, "unit": "°C"}, {"measurement": "Activity", "setting": "[10]", "result": "inactive"}]}, {"smiles": "CN(C)CCNC(=O)c1nc(NC(=O)c2cc(NC(=O)c3nc(NC=O)cn3C)cn2CCOCCOCCn2cc(NC(=O)c3nc(NC=O)cn3C)cc2C(=O)Nc2cn(C)c(C(=O)NCCN(C)C)n2)cn1C", "values": [{"measurement": "K", "setting": "[1]", "result": 2, "unit": "×10¹⁰ /M"}, {"measurement": "K", "setting": "[7]", "result": 1.1, "unit": "×10⁸ /M"}, {"measurement": "Activity", "setting": "[8]", "result": "inactive"}, {"measurement": "Activity", "setting": "[11]", "result": "Active"}, {"measurement": "K", "setting": "[9]", "result": 5, "unit": "×10⁵ /M"}, {"measurement": "ΔTm", "setting": "Nucleic Acid [3]", "result": "> 30", "unit": "°C"}, {"measurement": "ΔTm", "setting": "Nucleic Acid [4]", "result": 14.1, "unit": "°C"}, {"measurement": "ΔTm", "setting": "Nucleic Acid [6]", "result": 9.3, "unit": "°C"}, {"measurement": "Activity", "setting": "[10]", "result": "inactive"}]}]}
